Active and inactive are the calls of the source. The rule behind the calls is not given here.
Legend:
[1] = target: Serine/threonine-protein kinase tousled-like 1 (Homo sapiens) (UniProt Q9UKI8); assay: Inhibition of TLK1 assessed as residual activity at 10 uM relative to control
[2] = target: Serine/threonine-protein kinase TBK1 (Homo sapiens) (UniProt Q9UHD2); assay: Inhibition of TBK1 assessed as residual activity at 10 uM relative to control
[3] = target: Casein kinase I isoform gamma-1 (Homo sapiens) (UniProt Q9HCP0); assay: Inhibition of CSNK1G1 assessed as residual activity at 10 uM relative to control
In short: (§1)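 Competition kinase-binding assay (KINOMEscan) across a non-redundant panel of 329 kinases beyond the radiometric panel; residual binding expressed relative to control.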

[4] = target: Casein kinase I isoform alpha (Homo sapiens) (UniProt P48729); assay: Inhibition of CSNK1A1 assessed as residual activity at 10 uM relative to control; in short: as §1
[5] = target: Cyclin-dependent kinase-like 2 (Homo sapiens) (UniProt Q92772); assay: Inhibition of CDKL2 assessed as residual activity at 10 uM relative to control
[6] = target: Serine/threonine-protein kinase SBK1 (Homo sapiens) (UniProt Q52WX2); assay: Inhibition of SBK1 assessed as residual activity at 10 uM relative to control
[7] = target: Serine/threonine-protein kinase PAK 2 (Homo sapiens) (UniProt Q13177); assay: Inhibition of PAK2 assessed as residual activity at 1 uM
[8] = target: T1, NUAK family SNF1-like kinase 1 (Homo sapiens) (UniProt O60285); assay: Inhibition of NUAK1 assessed as residual activity at 1 uM
T1 sequence (whole entry): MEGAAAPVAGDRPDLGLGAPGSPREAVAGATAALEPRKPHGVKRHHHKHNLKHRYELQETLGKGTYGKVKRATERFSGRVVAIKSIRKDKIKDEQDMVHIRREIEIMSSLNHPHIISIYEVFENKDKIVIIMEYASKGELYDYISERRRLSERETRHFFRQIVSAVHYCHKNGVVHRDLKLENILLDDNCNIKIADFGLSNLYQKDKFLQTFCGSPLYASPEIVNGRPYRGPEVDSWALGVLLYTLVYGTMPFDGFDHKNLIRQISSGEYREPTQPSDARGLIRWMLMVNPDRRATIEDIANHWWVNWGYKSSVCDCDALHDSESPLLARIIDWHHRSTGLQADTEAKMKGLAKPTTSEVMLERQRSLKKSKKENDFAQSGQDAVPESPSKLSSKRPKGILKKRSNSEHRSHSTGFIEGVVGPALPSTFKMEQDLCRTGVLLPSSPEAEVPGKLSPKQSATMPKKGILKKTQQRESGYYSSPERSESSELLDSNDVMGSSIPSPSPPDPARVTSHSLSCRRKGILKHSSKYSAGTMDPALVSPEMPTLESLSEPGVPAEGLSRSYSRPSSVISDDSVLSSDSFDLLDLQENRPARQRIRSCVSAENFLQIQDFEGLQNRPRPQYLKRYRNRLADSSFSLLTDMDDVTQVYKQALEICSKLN

[9] = target: Serine/threonine-protein kinase 24 (Homo sapiens) (UniProt Q9Y6E0); assay: Inhibition of MST3 assessed as residual activity at 1 uM
[10] = target: Serine/threonine-protein kinase 3 (Homo sapiens) (UniProt Q13188); assay: Inhibition of MST2 assessed as residual activity at 1 uM
[11] = target: Inhibitor of nuclear factor kappa-B kinase subunit epsilon (Homo sapiens) (UniProt Q14164); assay: Inhibition of IKKe assessed as residual activity at 1 uM
[12] = target: Fibroblast growth factor receptor 1 (Homo sapiens) (UniProt P11362); assay: Inhibition of FGF-R1 assessed as residual activity at 1 uM
In short: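 Radioactivity-based enzymatic activity assay of the named kinase, run as part of a 131-kinase specificity panel at the National Centre for Protein Kinase Profiling (Dundee). Residual activity was read at the stated single inhibitor concentration.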

[13] = target: Leukocyte tyrosine kinase receptor (Homo sapiens) (UniProt P29376); assay: Inhibition of LTK assessed as residual activity at 10 uM relative to control
[14] = target: Mitogen-activated protein kinase 10 (Homo sapiens) (UniProt P53779); assay: Inhibition of JNK3 assessed as residual activity at 10 uM relative to control
[15] = target: Tyrosine-protein kinase receptor UFO (Homo sapiens) (UniProt P30530); assay: Inhibition of AXL assessed as residual activity at 10 uM relative to control
[16] = target: Serine/threonine-protein kinase D2 (Homo sapiens) (UniProt Q9BZL6); assay: Inhibition of PRKD2 assessed as residual activity at 10 uM relative to control
[17] = target: Phosphatidylinositol 4-phosphate 5-kinase type-1 alpha (Homo sapiens) (UniProt Q99755); assay: Inhibition of PIP5K1A assessed as residual activity at 10 uM relative to control
[18] = target: AP2-associated protein kinase 1 (Homo sapiens) (UniProt Q2M2I8); assay: Inhibition of AAK1 assessed as residual activity at 10 uM relative to control
[19] = target: Serine/threonine-protein kinase N2 (Homo sapiens) (UniProt Q16513); assay: Inhibition of PRK2 assessed as residual activity at 10 uM
[20] = tested on: Receptor-type tyrosine-protein kinase FLT3 (Homo sapiens), P36888 [N841I]; assay: Inhibition of FLT3 N841I mutant assessed as residual activity at 10 uM relative to control
[21] = tested on: Receptor-type tyrosine-protein kinase FLT3 (Homo sapiens), P36888 [D835Y]; assay: Inhibition of FLT3 D835Y mutant assessed as residual activity at 10 uM relative to control
[22] = target: Misshapen-like kinase 1 (Homo sapiens) (UniProt Q8N4C8); assay: Inhibition of MINK1 assessed as residual activity at 10 uM
[23] = target: Epidermal growth factor receptor (Homo sapiens) (UniProt P04626+P00533+Q15303+P21860); assay: Inhibition of EGFR L747-T751del, Sins mutant assessed as residual activity at 10 uM relative to control; type: protein assay; in short: as §1
[24] = target: Tyrosine-protein kinase ZAP-70 (Homo sapiens) (UniProt P43403); assay: Inhibition of ZAP70 assessed as residual activity at 1 uM
[25] = target: Serine/threonine-protein kinase 33 (Homo sapiens) (UniProt Q9BYT3); assay: Inhibition of STK33 assessed as residual activity at 1 uM
[26] = target: Myosin light chain kinase, smooth muscle (Homo sapiens) (UniProt Q15746); assay: Inhibition of SmMLCK assessed as residual activity at 1 uM
[27] = target: Mitogen-activated protein kinase 13 (Homo sapiens) (UniProt O15264); assay: Inhibition of p38-delta assessed as residual activity at 10 uM relative to control
[28] = target: Serine/threonine-protein kinase 3 (Homo sapiens) (UniProt Q13188); assay: Inhibition of MST2 assessed as residual activity at 10 uM relative to control
[29] = target: Leucine-rich repeat serine/threonine-protein kinase 2 (Homo sapiens) (UniProt Q5S007); details: 0.01 to 1 uM
[30] = tested on: Leucine-rich repeat serine/threonine-protein kinase 2 (Homo sapiens), Q5S007 [A2016T]; details: HEK293, 1 to 3 uM

Sequence of Serine/threonine-protein kinase 3 (Homo sapiens) (Q13188 whole entry): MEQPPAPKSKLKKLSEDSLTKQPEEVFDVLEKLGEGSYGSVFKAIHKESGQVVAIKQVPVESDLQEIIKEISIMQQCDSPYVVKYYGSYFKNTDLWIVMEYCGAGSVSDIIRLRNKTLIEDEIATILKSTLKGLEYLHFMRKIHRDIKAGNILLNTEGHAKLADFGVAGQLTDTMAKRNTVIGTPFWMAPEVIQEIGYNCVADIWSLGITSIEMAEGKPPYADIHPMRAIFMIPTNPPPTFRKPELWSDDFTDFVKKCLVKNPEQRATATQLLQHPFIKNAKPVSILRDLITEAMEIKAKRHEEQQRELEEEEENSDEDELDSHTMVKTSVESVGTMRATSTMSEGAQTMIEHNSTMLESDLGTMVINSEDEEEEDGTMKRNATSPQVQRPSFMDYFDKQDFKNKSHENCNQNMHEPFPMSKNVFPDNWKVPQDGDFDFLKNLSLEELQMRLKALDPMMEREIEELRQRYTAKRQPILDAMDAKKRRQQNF
Sequence of Casein kinase I isoform alpha (Homo sapiens) (P48729 2-337 limits assumed): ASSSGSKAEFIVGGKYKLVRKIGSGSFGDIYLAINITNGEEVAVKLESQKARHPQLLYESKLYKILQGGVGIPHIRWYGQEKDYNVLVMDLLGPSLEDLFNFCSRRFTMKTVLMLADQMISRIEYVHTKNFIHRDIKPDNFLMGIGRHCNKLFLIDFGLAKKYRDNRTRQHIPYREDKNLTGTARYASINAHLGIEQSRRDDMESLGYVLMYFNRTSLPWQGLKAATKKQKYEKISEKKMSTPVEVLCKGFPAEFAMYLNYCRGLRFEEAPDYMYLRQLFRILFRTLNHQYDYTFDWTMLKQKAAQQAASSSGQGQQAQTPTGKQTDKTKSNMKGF
Sequence of Serine/threonine-protein kinase TBK1 (Homo sapiens) (Q9UHD2 whole entry, canonical isoform): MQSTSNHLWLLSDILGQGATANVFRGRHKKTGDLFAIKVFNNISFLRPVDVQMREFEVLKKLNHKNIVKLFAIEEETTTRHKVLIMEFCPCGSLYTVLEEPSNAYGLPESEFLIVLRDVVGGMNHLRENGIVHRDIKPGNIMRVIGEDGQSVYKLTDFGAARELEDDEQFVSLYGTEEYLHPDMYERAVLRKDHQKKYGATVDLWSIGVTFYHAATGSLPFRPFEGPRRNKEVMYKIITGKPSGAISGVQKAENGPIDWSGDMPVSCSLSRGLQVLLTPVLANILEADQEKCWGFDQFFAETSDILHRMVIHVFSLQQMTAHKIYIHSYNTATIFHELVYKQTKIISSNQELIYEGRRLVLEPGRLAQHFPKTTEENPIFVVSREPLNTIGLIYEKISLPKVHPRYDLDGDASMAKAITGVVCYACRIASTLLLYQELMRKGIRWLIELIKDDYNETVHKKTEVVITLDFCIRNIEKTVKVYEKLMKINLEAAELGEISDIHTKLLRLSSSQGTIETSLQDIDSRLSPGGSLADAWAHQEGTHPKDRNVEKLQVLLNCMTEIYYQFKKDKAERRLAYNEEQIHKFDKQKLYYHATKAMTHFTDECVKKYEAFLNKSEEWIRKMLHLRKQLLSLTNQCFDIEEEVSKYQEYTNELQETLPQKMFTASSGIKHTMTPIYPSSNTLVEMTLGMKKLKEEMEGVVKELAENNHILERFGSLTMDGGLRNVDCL
Sequence of Mitogen-activated protein kinase 10 (Homo sapiens) (P53779 whole entry): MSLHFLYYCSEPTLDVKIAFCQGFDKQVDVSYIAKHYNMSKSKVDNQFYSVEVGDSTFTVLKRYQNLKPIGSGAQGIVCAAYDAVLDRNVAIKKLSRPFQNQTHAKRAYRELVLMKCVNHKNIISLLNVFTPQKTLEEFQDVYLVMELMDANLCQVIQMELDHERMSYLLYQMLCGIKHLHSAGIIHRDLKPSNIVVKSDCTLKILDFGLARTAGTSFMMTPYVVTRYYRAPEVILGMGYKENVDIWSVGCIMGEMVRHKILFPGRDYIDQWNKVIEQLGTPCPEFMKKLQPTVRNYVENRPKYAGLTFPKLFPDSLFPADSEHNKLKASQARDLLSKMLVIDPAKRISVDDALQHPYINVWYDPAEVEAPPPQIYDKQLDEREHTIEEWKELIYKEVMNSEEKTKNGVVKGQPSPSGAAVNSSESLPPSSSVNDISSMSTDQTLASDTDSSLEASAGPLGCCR
Sequence of Serine/threonine-protein kinase 33 (Homo sapiens) (Q9BYT3 whole entry, looked up): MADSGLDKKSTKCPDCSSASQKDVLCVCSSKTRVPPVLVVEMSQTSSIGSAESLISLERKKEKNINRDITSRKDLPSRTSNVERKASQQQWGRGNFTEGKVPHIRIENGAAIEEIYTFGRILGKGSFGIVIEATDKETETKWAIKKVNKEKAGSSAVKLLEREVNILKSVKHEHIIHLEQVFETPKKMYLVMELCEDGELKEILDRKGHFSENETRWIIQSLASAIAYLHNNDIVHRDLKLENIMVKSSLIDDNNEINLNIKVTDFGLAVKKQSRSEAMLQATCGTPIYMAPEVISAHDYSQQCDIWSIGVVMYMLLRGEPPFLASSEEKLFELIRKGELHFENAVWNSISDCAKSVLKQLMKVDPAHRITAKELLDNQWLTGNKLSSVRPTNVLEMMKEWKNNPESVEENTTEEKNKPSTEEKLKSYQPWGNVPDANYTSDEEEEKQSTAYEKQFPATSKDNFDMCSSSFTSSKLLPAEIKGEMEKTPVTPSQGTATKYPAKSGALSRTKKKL
Sequence of Serine/threonine-protein kinase D2 (Homo sapiens) (Q9BZL6 whole entry): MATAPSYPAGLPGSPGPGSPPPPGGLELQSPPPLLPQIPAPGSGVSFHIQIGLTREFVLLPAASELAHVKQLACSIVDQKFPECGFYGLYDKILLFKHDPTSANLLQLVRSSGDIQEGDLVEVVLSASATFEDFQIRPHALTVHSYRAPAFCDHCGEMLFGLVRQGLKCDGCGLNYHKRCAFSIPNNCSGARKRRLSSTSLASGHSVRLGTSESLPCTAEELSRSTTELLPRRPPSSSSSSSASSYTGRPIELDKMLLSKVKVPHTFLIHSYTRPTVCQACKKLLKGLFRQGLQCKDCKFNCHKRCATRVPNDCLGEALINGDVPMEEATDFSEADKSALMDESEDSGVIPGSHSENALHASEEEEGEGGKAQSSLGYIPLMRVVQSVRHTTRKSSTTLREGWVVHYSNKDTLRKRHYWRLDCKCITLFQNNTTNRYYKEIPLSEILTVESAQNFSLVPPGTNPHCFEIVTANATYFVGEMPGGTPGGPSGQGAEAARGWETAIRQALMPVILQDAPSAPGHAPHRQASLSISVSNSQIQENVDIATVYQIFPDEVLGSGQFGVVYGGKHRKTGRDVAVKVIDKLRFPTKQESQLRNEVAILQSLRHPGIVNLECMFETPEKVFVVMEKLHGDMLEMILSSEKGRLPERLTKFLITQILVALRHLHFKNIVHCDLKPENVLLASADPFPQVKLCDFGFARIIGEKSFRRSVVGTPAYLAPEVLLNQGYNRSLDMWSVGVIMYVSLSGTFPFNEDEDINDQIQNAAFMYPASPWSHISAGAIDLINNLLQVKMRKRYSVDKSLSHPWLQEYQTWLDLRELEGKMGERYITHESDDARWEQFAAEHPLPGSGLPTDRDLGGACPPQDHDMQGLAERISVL
Sequence of Fibroblast growth factor receptor 1 (Homo sapiens) (P11362 22-822 limits assumed): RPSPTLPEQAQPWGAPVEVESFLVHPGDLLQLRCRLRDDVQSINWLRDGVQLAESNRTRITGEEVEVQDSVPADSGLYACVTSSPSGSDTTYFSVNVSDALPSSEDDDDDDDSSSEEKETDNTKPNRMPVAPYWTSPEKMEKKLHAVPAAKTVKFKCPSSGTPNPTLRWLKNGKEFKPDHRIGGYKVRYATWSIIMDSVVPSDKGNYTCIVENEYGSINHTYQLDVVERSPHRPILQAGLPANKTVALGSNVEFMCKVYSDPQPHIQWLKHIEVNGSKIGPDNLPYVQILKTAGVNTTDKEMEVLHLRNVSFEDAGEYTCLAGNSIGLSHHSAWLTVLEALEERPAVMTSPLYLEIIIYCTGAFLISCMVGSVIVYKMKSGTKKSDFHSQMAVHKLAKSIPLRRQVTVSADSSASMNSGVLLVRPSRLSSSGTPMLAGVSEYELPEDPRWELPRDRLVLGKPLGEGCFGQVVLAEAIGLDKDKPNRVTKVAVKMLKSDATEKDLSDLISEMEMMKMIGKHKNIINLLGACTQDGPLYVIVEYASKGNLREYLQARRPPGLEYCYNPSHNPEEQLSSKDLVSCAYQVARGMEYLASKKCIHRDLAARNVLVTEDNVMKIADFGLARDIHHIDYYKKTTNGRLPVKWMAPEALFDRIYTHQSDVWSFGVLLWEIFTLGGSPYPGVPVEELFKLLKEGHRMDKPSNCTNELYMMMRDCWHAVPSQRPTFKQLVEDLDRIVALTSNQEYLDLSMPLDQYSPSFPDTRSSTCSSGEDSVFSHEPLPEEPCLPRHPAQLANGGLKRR
Sequence of Cyclin-dependent kinase-like 2 (Homo sapiens) (Q92772 whole entry): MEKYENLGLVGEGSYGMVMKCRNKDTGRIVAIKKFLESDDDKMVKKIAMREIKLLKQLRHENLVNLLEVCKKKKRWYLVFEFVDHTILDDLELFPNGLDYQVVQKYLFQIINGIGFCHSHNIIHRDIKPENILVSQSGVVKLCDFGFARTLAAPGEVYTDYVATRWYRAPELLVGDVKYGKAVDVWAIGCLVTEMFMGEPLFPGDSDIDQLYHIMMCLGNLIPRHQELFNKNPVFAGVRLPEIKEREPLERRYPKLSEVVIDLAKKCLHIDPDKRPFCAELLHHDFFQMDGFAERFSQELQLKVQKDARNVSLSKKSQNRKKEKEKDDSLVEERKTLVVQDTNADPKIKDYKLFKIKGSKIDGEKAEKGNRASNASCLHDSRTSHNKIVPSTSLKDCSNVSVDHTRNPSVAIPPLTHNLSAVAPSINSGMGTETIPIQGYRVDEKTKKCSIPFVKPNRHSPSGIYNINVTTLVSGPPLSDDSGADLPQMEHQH

O=C(Nc1cccnc1)c1cc(-c2ccnc(F)c2)ccc1OCc1ccccc1
Activity [1]: 66%
Activity [2]: 68%
Activity [3]: 79%
Activity [4]: 60%
Activity [5]: 77%
Activity [6]: 46%
Activity [7]: 116%
Activity [8]: 71%
Activity [9]: 101%
Activity [10]: 103%
Activity [11]: 106%
Activity [12]: 110%
Activity [13]: 21%
Activity [14]: 52%
Activity [15]: 46%
Activity [16]: 74%
Activity [17]: 73%
Activity [18]: 67%
Activity [19]: 79%
Activity [20]: 30%
Activity [21]: 5.8%
Activity [22]: 76%
Activity [23]: 69%
Activity [24]: 103%
Activity [25]: 64%
Activity [26]: 32%
Activity [27]: 75%
Activity [28]: 23%
inhibition [29]: Active
inhibition [30]: Active

— ChEMBL document CHEMBL2203081 (Bioorg Med Chem Lett, 2012)
